Source: PubChem
Compounds with a hit are over-represented: about 2.7% of the library has one in this group of screens.
PAD4 inh = human PAD4 inhibitors, primary screen, biochemical, fluorescence polarization, 1536-well format. Protein-arginine deiminase type-4 (Homo sapiens), Q9UM07. recombinant PAD4, RCA probe fluorescence polarization. AID 485272, 2010. actives 0.41% (n = 330,000). inhibition, % at 6.36 µM;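 active means percent inhibition above a cutoff equal to the mean of all tested compounds plus 3 SD, cut at about 15% in these data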
PRMT1 inh = PRMT1 methyltransferase inhibitors, primary screen, biochemical, fluorescence polarization; recombinant PRMT1, activity-based probe fluorescence polarization; Protein arginine N-methyltransferase 1 (Homo sapiens), Q99873; actives 1.3% (n = 370,000); inhibition, % at 2.79 µM;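 active means inhibition above about 21% made by adding two undisclosed values, limit read from the data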
Target sequence (Q99873 whole entry, looked up): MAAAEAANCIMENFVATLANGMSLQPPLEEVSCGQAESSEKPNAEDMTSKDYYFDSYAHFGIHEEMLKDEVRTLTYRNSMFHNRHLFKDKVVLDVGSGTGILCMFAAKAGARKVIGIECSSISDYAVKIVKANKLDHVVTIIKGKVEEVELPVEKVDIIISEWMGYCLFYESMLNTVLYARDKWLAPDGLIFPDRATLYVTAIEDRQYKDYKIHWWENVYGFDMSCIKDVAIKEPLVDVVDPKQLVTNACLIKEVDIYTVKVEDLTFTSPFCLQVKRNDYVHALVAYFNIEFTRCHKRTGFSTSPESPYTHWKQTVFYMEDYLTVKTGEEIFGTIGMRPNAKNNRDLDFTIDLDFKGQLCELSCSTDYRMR
GSTO1 inh = inhibitors of recombinant GSTO1, primary screen, counter-screen for RBBP9 inhibitor project, biochemical, fluorescence polarization. Glutathione S-transferase omega-1 (Homo sapiens), P78417. activity-based probe fluorescence polarization. inhibition, % at 5.96 µM. actives 1.1% (n = 300,000);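 active means inhibition above the campaign mean inhibition plus 3 SD, cut at about 35% in these data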
Target sequence (P78417 whole entry, looked up): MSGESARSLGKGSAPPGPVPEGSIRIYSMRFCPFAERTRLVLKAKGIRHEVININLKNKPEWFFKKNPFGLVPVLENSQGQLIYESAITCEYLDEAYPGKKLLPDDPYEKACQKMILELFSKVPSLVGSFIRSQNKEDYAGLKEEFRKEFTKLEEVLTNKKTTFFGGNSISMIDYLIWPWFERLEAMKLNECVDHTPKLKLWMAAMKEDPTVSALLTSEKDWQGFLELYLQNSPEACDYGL
RBBP9 inhibitor = human RBBP9 inhibitors, primary screen, biochemical, fluorescence polarization, FP-Rh probe, HTS | recombinant RBBP9 | actives 0.2% (n = 220,000) | inhibition, % at 7.94 µM;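 active means inhibition above the campaign mean of all tested compounds plus 3 SD, cut at about 14% in these data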
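Measured by: FP readout at 525/598 nm; material: recombinant human RBBP9; also added: Serine-hydrolase probe FP-Rh, 375 nM pre-mixing; medium: Tris buffer pH 8.0, NaCl, Pluronic; replication: one well per compound; doses: one concentration, 7.94 µM nominal, 0.794% DMSO; timing: preincubation 30 min plus labeling 45 min at 25 °C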
SIAE primary = human SIAE inhibitors, primary screen, biochemical, fluorescence polarization, FP-Rh probe, 1536-well HTS; Sialate O-acetylesterase (Homo sapiens), Q9HAT2; SIAE FP-Rh probe binding; inhibition, % at 9.66 µM; actives 0.69% (n = 370,000); AID 1053197, 2014;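 active means inhibition above a cutoff: mean of compounds within the control limits plus 3 SD of those, cut at about 17% in these data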
PRMT1 inh conf = PRMT1 methyltransferase inhibitors, confirmation, biochemical, fluorescence polarization, triplicate; shares compounds with PRMT1 inh; recombinant His-PRMT1, activity-based probe fluorescence polarization; inhibition, % at 2.79 µM; actives 42% (n = 3,300); AID 687036, 2013;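 active means mean inhibition across replicates above the hit cutoff derived for the earlier primary screen, cut at about 22% in these data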
Numbers stand for hits; - = inactive; . = no result given.

SMILES	PAD4 inh	PRMT1 inh	GSTO1 inh	RBBP9 inhibitor	SIAE primary	PRMT1 inh conf
Cc1ccc(SC2CC(=O)N(c3ccc4c(c3)OCCO4)C2=O)cc1 (stereo not drawn)	-	36	-	-	-	26
CCOCC(=O)Nc1nnc(Cc2ccc(OC)c(OC)c2)s1	-	-	-	-	-	.
CCC(=O)Nc1cccc(NC(=O)CSc2nnnn2C)c1	-	-	-	-	-	.
COc1cc(C(=O)OCC(=O)N2CCN(S(=O)(=O)c3ccc(C)cc3C)CC2)c([N+](=O)[O-])cc1OC	.	-	.	.	-	.
COC1=CC(=O)C(C2CC(=O)c3c(O)cc(O)cc3O2)=CC1=O (stereo not drawn)	.	48	.	.	-	89
COc1cccc2c(SCC(=O)N/N=C/c3ccccc3)cc(C)nc12	-	46.8	-	-	-	-
CCN=c1scc(-c2ccco2)n1/N=C/c1ccc(O)cc1	-	-	-	-	-	.
O=C(CSc1nc2c(c(=O)n1-c1ccc(Cl)cc1)SCC2)Nc1nccs1	-	-	-	-	-	.
O=C(Nc1ccc(Cl)cc1)C(Cl)C(=O)c1ccccc1 (stereo not drawn)	-	77	-	.	-	78
CN(C)CC1CC/C(=C\c2ccc(O)cc2)C1=O (stereo not drawn)	.	53	.	.	-	45
COc1ccc(-c2ccc3c(n2)CCCN3S(=O)(=O)c2ccc(C#N)cc2)cc1	.	45	.	.	-	26
CN1CCc2c(sc3c2C(=O)NC(c2ccco2)N3)C1 (stereo not drawn)	-	27	-	-	-	-
c1ccc(CSc2nc3ccccc3[nH]2)cc1	-	-	-	-	-	.
CCOC(=O)C1=C(CSc2nc(-c3ccccc3)ccc2C#N)OC(N)=C(C#N)C1c1ccc(OC)cc1 (stereo not drawn)	-	48	-	-	-	-
O=C(O)c1ccccc1SC1CC(=O)N(c2cccc3ccccc23)C1=O (stereo not drawn)	.	84	.	-	-	51
CC1Cc2ccccc2N1S(=O)(=O)c1cccc(C(=O)OCC(=O)NCc2ccco2)c1 (stereo not drawn)	-	-	-	-	-	.
O=C(O)c1cc(Cl)c2c(c1)[C@@H]1C=CC[C@@H]1[C@H](c1ccc(S(=O)(=O)N3CCOCC3)cc1)N2	-	.	-	-	.	.
CCOc1ccc(N2C(=O)CC(N3CCC(O)(c4ccc(Br)cc4)CC3)C2=O)cc1 (stereo not drawn)	-	55.6	-	-	-	-
O=C(Nc1cccc(C(=O)O)c1)/C(=C\c1ccco1)NC(=O)c1ccccc1	-	-	-	.	-	.
CCCCNC(=S)N(CCO)Cc1cc2cc3c(cc2[nH]c1=O)OCCO3	-	44	-	.	-	-
COc1cc(C(=O)OCc2ccccc2C#N)ccc1OCC(=O)N1CCOCC1	-	-	.	.	-	.
CC(C)(C)OC(=O)NCC12C=CC(O1)C1C(=O)N(Cc3ccccc3)C(=O)C12 (stereo not drawn)	-	47	-	-	-	-
COc1cccc2c(N/N=C/c3ccccc3)cc(C)nc12	-	-	-	.	-	.
Cc1ccc(NC(=O)/C=C\C(=O)O)c([N+](=O)[O-])c1	-	65	-	-	-	-
COC(=O)c1ccc2c(C)c(C3(O)CCCCC3)[nH]c2c1	-	-	.	.	-	.
SMILES	PAD4 inh	PRMT1 inh	GSTO1 inh	RBBP9 inhibitor	SIAE primary	PRMT1 inh conf
Cc1ccc(-c2c3c([nH]c(=S)c2C#N)CCCC3)o1	-	50.1	-	-	-	31.2
O=C(CC1C(=O)NCCN1Cc1cccc(C(F)(F)F)c1)NCCCOc1cccnc1 (stereo not drawn)	-	-	-	.	-	.
CCN(C(=O)C=Cc1ccco1)c1ccccc1	.	31.3	.	.	-	-
COCCCNc1nc2ccccc2nc1NS(=O)(=O)c1ccc(OC)cc1	-	-	-	.	-	.
COc1ccc(CC(=O)NCc2ccc(Cl)cc2)cc1S(=O)(=O)N1CCOCC1	.	-	.	.	-	.
COc1ccc(-n2nnnc2SCC(=O)N(C)C2CCS(=O)(=O)C2)cc1 (stereo not drawn)	-	-	.	.	-	.
CC(=O)Nc1ccc(S(=O)(=O)NCCC(=O)N2CCCCC2)cc1	-	-	-	.	-	.
Cc1ccc(Nc2nc(-c3ccc(F)cc3)cs2)nc1	.	-	.	.	-	.
COc1ccc(NC(=O)CSC2CC(=O)N(c3ccc4c(c3)OCCO4)C2=O)cc1 (stereo not drawn)	-	36	-	-	-	23
CCc1c(C(C)S(=O)(=O)c2ccc(C)cc2)[nH]c(=O)n1-c1ccc(C)cc1 (stereo not drawn)	-	34	-	-	-	-
Cc1ccc2nc(SCC(=O)N/N=C/c3ccco3)cc(C)c2c1	-	-	-	-	-	.
CCOC(=O)NC(=O)C(/C=N/c1sccc1C(=O)OC)=C(\C)O	-	45.0	-	-	-	-
O=C(NCc1cc(Cl)cc(Cl)c1)c1csc(COCCO)n1	.	-	.	.	-	.
S=c1[nH]nc(Nc2cccc3ccccc23)s1	-	55	-	-	-	42
CCn1cc(C(=O)O)c(=O)c2cnc(N3CCN(C(=S)NC(=O)c4ccc(F)c(F)c4)CC3)nc21	-	-	-	.	-	.
CC(C)N(C(=O)c1nn(C)c2c1CSc1ccccc1-2)C1CCCCC1	-	39	-	.	-	-
Cc1cc(C(=O)CSc2nnc(-c3cccnc3)n2-c2ccccc2F)c(C)n1CC1CCCO1 (stereo not drawn)	-	26.7	-	-	-	-
CCc1ccc(/C=C/C(=O)c2cc(Br)ccc(=O)c2O)cc1	-	31.5	-	-	-	-
Cc1ccc(S(=O)(=O)N2CCCCCC2)cc1[N+](=O)[O-]	-	-	-	-	-	.
CCOC(=O)N1CCN(C(=O)c2ccc3oc(CCCc4ccccc4)nc3c2)CC1	-	30.7	-	.	-	-
CCC(=O)Nc1cccc(-c2csc(-c3ccccc3)n2)c1	-	-	-	-	-	.
CCC(=O)Nc1cc2c(C)cc(=O)oc2cc1C	-	-	-	-	-	.
Cc1ccc2cccc(CC(=O)NN)c2c1	.	-	.	.	-	.
CC(C)SCc1cc(N2CCCC2)nc(-c2ccccc2)n1	-	-	-	-	-	.
CCOC(=O)C1=C(CSc2nc(CC)c(C)cc2C#N)OC(N)=C(C#N)C1c1ccccc1 (stereo not drawn)	-	28	-	-	-	-
SMILES	PAD4 inh	PRMT1 inh	GSTO1 inh	RBBP9 inhibitor	SIAE primary	PRMT1 inh conf
CCOC(=O)c1ccc(N2C(=O)CC(N3CCC(O)(c4ccc(Cl)cc4)CC3)C2=O)cc1 (stereo not drawn)	-	49.6	-	-	-	-
Cc1cc(-c2n[nH]c(=S)n2N=Cc2c3ccccc3cc3ccccc23)n[nH]1	.	42.3	.	.	-	-
COc1ccc(-c2csc3nc[nH]c(=O)c23)cc1	-	-	-	-	-	.
Cc1ccc(N2C(=O)c3ccccc3C2O)nc1 (stereo not drawn)	-	.	-	-	.	.
CCOC(=O)C1=C(CSc2nc3c(cc2C#N)CN(C)CC3)OC(N)=C(C#N)C1c1ccc(Cl)cc1 (stereo not drawn)	-	-	-	-	-	.
O=S(=O)(/C=C/C=C/S(=O)(=O)c1ccccc1)c1ccccc1	.	25.3	.	.	-	28.4
